CAL PDZ FP-1: CAL PDZ (human) peptide binding inhibition. AID 602252. purified CAL PDZ, TMR-peptide fluorescence polarization, 1 h. actives 0.92% (n = 300,000). inhibition, % at 24.9 µM;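 active = mean inhibition of at least 30% with at least half of replicates also reaching 30%; inconclusive = no clear call, values can overlap the other calls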
CAL PDZ FP-2: inhibitors of human CAL PDZ peptide binding. Q9HD26. AID 504414. inhibition, % at 20 µM. actives 0.02% (n = 330,000). purified CAL PDZ, TMR-peptide fluorescence polarization, 1 h;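 active = highest replicate inhibition of at least 40%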
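Test system: tagged CAL PDZ domain / Buffer or medium: sodium phosphate/NaCl buffer pH 7.4 with TCEP, IgG, Thesit / Reagent: TMR-labelled reporter peptide T*-PRC34 bound in PDZ groove / Compound dosing: single point, 20 µM / Schedule: 1 h incubation at room temperature before polarization reading / Technique: fluorescence polarization (mP) / Benchmarks: unlabelled peptide, DMSO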
Vif inh: blocks HIV Vif function; HEK293T cells, Vif self-association by quenched fluorescence, imaging, 24 h; inhibition, % at 7.49 µM; actives 0.35% (n = 340,000); AID 602346; in the data active = inhibition above about 50%, passing the limit was not always enough; inconclusive = no clear call, values can overlap the other calls; inactive = below about 31%
CDK5 inh: CDK5/p35 (human) kinase inhibition. Q00535+Q15078. Recombinant CDK5/p35, ADP-Glo luminescence, 60 min. inhibition, % at 10 µM. actives 0.01% (n = 330,000). AID 488839;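 active = highest replicate inhibition of at least 50% and at least 75% of replicates reaching 50%; inconclusive = only one of the two criteria met; inactive = both criteria failed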
Target sequence (Q00535 whole entry, looked up): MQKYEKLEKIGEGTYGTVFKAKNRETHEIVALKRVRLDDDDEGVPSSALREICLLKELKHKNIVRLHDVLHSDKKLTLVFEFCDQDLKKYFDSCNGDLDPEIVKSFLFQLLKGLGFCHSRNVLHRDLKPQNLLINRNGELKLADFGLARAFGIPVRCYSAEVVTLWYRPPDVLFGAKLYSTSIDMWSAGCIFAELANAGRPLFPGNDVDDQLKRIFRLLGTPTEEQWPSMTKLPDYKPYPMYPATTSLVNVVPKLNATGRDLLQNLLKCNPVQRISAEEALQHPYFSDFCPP
Target sequence (Q15078 whole entry, looked up): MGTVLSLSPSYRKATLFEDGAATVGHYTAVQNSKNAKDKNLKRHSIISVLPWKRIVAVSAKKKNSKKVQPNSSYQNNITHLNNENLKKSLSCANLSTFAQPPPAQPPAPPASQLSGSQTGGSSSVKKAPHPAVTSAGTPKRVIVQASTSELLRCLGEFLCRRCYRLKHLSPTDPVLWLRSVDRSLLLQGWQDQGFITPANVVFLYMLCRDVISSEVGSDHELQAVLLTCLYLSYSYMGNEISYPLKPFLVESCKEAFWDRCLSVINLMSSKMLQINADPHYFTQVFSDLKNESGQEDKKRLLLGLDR
PvdQ inh: P. aeruginosa PvdQ acylase inhibition; purified PvdQ acylase, fluorescence plate reader; inhibition, % at 10 µM; actives 0.063% (n = 340,000); in the data active = inhibition above about 30%, passing the limit was not always enough; inconclusive = no clear call, values can overlap the other calls
N-glyco inh: blocks N-linked glycosylation in D54 reporter cells | actives 0.23% (n = 360,000) | D54 ERlucT glycosylation luciferase reporter, 24 h; percent of 100 nM tunicamycin response | reporter increase, % at 12.5 µM;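 active = mean luciferase reporter signal, scaled so untreated is 0 and the glycosylation-blocking control 100, at or above a set limit in every replicate; inconclusive = mean reaches the limit but not every replicate does; inactive = mean below the limit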;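 also: luciferase carries N-glycosylation sites so blocking glycosylation raises the light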
Numbers stand for hits; – = inactive; ? = inconclusive; · = not tested or not shown; + = active, no number. Compounds with a hit are over-represented: about 1.4% of the library has one in this group of screens.

SMILES	CAL PDZ FP-1	CAL PDZ FP-2	Vif inh	CDK5 inh	PvdQ inh	N-glyco inh
COc1ccc(NC(=O)c2cc3c(-c4ccc(OC)c(OC)c4)nn(C)c3s2)cc1OC	56	–	–	–	–	–
CCC(C(=O)OCC(=O)N1C(C)CCCC1C)c1ccccc1 (stereo unspecified)	–	·	–	–	–	–
COc1ccccc1-c1cc(NC=O)c2ncc(-c3cccc(C(=O)N(C)C)c3)n2c1	·	·	?	·	·	41
Cc1ccc(S(=O)(=O)N[C@H](C(=O)OCC(=O)NC(=O)Nc2ccc3c(c2)OCCO3)C(C)C)cc1	–	–	–	–	–	–
COc1ccccc1C=NNc1ccc([N+](=O)[O-])cn1	–	–	–	–	–	–
COc1ccc2[nH]c(C(=O)N3CCN(Cc4ccccc4)CC3)cc2c1OC	–	·	–	–	–	45
O=C(COc1ccc(Cl)cc1)c1ccc(O)cc1O	55	–	–	–	–	–
Cc1ccc(C)c(N(CC(=O)N2CCCC2)S(C)(=O)=O)c1	77	–	–	–	–	–
Cc1ccccc1N(CC(=O)NCCc1ccccc1)C(=O)CCC(=O)Nc1ccccn1	–	–	–	–	–	–
CCSc1nc(O)cc(=O)[nH]1	–	–	–	–	–	–
O=C(CN1CCN(c2ccccc2F)CC1)NC(=O)NCc1ccco1	44.1	–	–	–	–	–
CC(=O)NC(=C(Cl)Cl)S(=O)(=O)c1ccccc1	–	–	·	–	–	?
Cc1ccc(C)c(S(=O)(=O)N=Nc2c(O)[nH]c3ccccc23)c1	–	–	–	–	–	–
CCCN(CCC)S(=O)(=O)c1ccc(C(=O)Nc2ccc(OCC(=O)N3CCOCC3)cc2)cc1	–	–	–	–	–	40.4
COC(=O)C1=C(C)N(Cc2ccco2)C(=O)/C1=C\c1ccc([N+](=O)[O-])cc1	–	–	–	–	–	–
CC(=O)c1ccc(OC(C)C(=O)NCC2(N3CCOCC3)CCCCC2)cc1 (stereo unspecified)	–	–	–	–	–	–
COc1ccccc1CC(=O)NCc1nn(-c2ccccc2)nc1C	64.8	–	–	–	–	–
Cc1cnc(NC(=O)CN2CCN(c3ccccn3)CC2)s1	–	–	114	–	–	–
C[C@@]12C(=O)Nc3ccc(Br)cc3C(=O)N1[C@H]1c3ccccc3OC[C@@H]1[C@@H]2c1ccccc1	–	–	–	–	–	27
O=C(/C=C/c1ccc([N+](=O)[O-])cc1)NC1CC2CCC1C2 (stereo unspecified)	–	–	–	–	–	–
COc1ccc(C(=O)c2sc3nc(C)cc(-c4cccs4)c3c2N)cc1OC	–	–	176	–	–	–
CCOc1cc(C(=O)OCc2ccc(OC)cc2)ccc1OCC(=O)N1CCOCC1	–	–	–	–	–	–
Cc1cc(C)n(S(=O)(=O)c2ccc(Cl)cc2)n1	–	–	–	–	–	–
O=C(N=C1SC2CS(=O)(=O)CC2N1c1cccc(F)c1)C1CC1 (stereo unspecified)	62	–	–	–	–	–
CN1CCc2c(sc(NC(=O)c3ccco3)c2C(N)=O)C1	–	–	–	–	–	–
SMILES	CAL PDZ FP-1	CAL PDZ FP-2	Vif inh	CDK5 inh	PvdQ inh	N-glyco inh
Cn1nnnc1SCC(=O)NCc1cccs1	53	–	–	–	–	–
Cc1ccc(/C(=N\S(=O)(=O)c2ccc(Br)cc2)Nc2ccccc2C)cc1	65	–	–	–	–	–
O=C(CSc1nnnn1-c1ccccc1)NCc1cccs1	–	–	–	–	–	–
Cc1ccc2c(c1)NC(=O)[C@@]1(C)[C@@H](c3ccccc3)[C@H]3COc4ccccc4[C@@H]3N1C2=O	–	–	–	–	–	36
CCN(CCn1cccn1)C(=O)c1cc(COc2ccc(F)c(F)c2)on1	56.8	–	–	–	–	–
COc1ccc(NC2CCCN(C(=O)c3csc(C(C)C)n3)C2)cc1OC (stereo unspecified)	–	–	–	–	–	–
COc1cc2ccccc2cc1C(=O)N/N=C/c1cccs1	·	·	–	·	·	35
O=C(COC(=O)Cc1ccc(S(=O)(=O)N2CCOCC2)s1)Nc1ccc(OC(F)F)cc1	·	–	–	–	–	–
COc1ccc(-c2nc3ccccn3c2NCc2ccc3c(c2)OCO3)cc1	–	–	–	–	–	–
C/C(=N\NC(=O)c1ccc(Br)o1)c1cc2c(cc1NC(=O)CCC(=O)O)OCO2	–	–	–	–	–	–
O=C(O)CSCC(=O)N1CCCN(c2ccc(C(F)(F)F)cn2)CC1	–	–	–	–	–	–
Cc1ccc(C(=O)Nc2ccc(S(=O)(=O)NCc3ccco3)cc2)cc1	·	–	–	–	–	–
CCC(C)n1c(NC(=O)c2ccccc2)c(C#N)c2nc3ccccc3nc21 (stereo unspecified)	–	·	–	–	–	–
CCc1ccccc1N1C(=O)CC(Sc2nccc(C)n2)C1=O (stereo unspecified)	99.7	·	–	–	–	–
CCc1nc2ccc(C(=O)NCCCn3ccnc3)cn2c1N(C)C(=O)COc1ccccc1	·	·	–	·	·	–
COc1cccc(C(=O)C2CCCN(C(=O)c3ccccn3)C2)c1 (stereo unspecified)	73	–	–	–	–	–
N#Cc1ccccc1Cn1cc(/C=N/Nc2ccc([N+](=O)[O-])cn2)c2ccccc21	–	–	158.3	–	–	–
O=c1c2ccccc2nnn1CSc1nnc(Nc2ccccc2)s1	–	–	51	–	–	–
CCOCCCNC(=O)c1ccc2c(=O)n(Cc3ccc4c(c3)OCO4)c(=S)[nH]c2c1	37	–	–	–	–	–
O=C1[C@@H]2Cc3c([nH]c4ccccc34)C(c3ccc([N+](=O)[O-])cc3)N2C(=O)CN1C1CC1 (stereo partly specified)	–	–	–	–	–	43
CCCCn1c(SCC(=O)Nc2cc(C(F)(F)F)cc(C(F)(F)F)c2)nnc1C(CC)N(C)C (stereo unspecified)	·	–	–	–	–	28.1
O=C(COC(=O)Cn1cnc2ccccc21)Nc1cc2c(cc1Cl)C(=O)c1ccccc1C2=O	80	–	–	–	–	–
O=C(Nc1ccc(S(=O)(=O)Nc2nccs2)cc1)c1cccc(N2C(=O)c3ccccc3C2=O)c1	–	–	–	–	–	–
Cc1ccccc1Nc1nc(N)nc(CN2C(=O)NC3(CCCCC3C)C2=O)n1 (stereo unspecified)	50.0	–	–	–	–	–
COc1ccc(CC(=O)OCC(=O)NCc2ccc(Cl)cc2)cc1	–	–	80.1	–	–	–
Cc1ccc(NC(=O)/C=C/c2ccco2)nc1	–	–	51.4	–	–	–
COc1ccc(NC2CCCN(C(=O)CCc3ccccc3F)C2)cc1 (stereo unspecified)	78.0	–	–	–	–	–
O=C(O)CCn1c(SCCOc2ccccc2)nc2ccccc21	·	–	–	–	–	–

From PubChem BioAssay
